This passage reports Survival, T/C and EC50 results from ChEMBL document CHEMBL1123978, “Synthesis and antineoplastic evaluation of 1,4-bis(aminoalkanamido)-9,10-anthracenediones” (J Med Chem, 1988).

In general, T/C refers to the ratio of treated to control. The EC50 is the concentration that produces a half-maximal response. Read a low EC50 as higher potency in that assay.

Values after ≈ are worked out from the molar mass of the structure shown.

Assay [1] has as its system P338. Nature of the assay: Survivor recorded on day 4 after day of first injection as a measure of drug toxicity (dose 5 mg/kg); 8/8. Format: functional, Mus musculus.
The test system of assay [2] is P338. Nature of the assay: Ratio of medium survival time expressed as percent of untreated controls (dose 10 mg/kg). Format: functional, Mus musculus. Put shortly:
(§1)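 BDF1 mice inoculated ip on day 0 with 10^6 P388 lymphocytic leukemia cells. Drug given ip on days 1–5 following NCI protocols, at the dose stated. Eight mice per treatment group. Mean survival time was computed per group, and % T/C = (MST treated/MST control) × 100.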

Assay [3] has as its system P338. Put plainly: Ratio of medium survival time expressed as percent of untreated controls(dose 1.25 mg/kg). Format: functional, Mus musculus. Put shortly:
as §1

For assay [4], the system named is P338. Nature of the assay: Survivor recorded on day 4 after day of first injection as a measure of drug toxicity (dose 10 mg/kg); 8/8. Format: functional, Mus musculus.
Assay [5] relates to P338. Nature of the assay: Ratio of medium survival time expressed as percent of untreated controls(dose 40 mg/kg); Toxic. Format: functional, organism-based. Also noted: dose 40 mg/kg. Conditions: Mus musculus, at 40 mg/kg. Put shortly: as §1
Another assay relates to L1210. Put plainly: Effective concentration required to inhibit by 50% the growth of L1210 cells. Format: functional, cell-based. The note with it: Mus musculus. An outline of the steps: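 Mouse L1210 leukemia cells were grown in RPMI 1640 with 5% fetal calf serum, penicillin and streptomycin at 37 °C in humidified air–5% CO2, and seeded at 5 × 10⁴ cells/mL. Compounds dissolved in 50% ethanol were added at four concentrations. EC50 is the concentration giving 50% growth inhibition after 48 h, measured by cell protein content.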

Assay [6] deals with P338. Nature of the assay: Survivor recorded on day 4 after day of first injection as a measure of drug toxicity (dose 40 mg/kg); 8/8. Format: functional, Mus musculus.
Assay [7] concerns P338. Put plainly: Survivor recorded on day 4 after day of first injection as a measure of drug toxicity(dose 1.25 mg/kg); 8/8. Format: functional, Mus musculus.
Assay [8] relates to P338. Put plainly: Survivor recorded on day 4 after day of first injection as a measure of drug toxicity (dose 2.5 mg/kg); 8/8. Format: functional, Mus musculus.
Assay [9] relates to P338. Put plainly: Survivor recorded on day 4 after day of first injection as a measure of drug toxicity (dose 20 mg/kg); 8/8. Format: functional, Mus musculus.
In another assay the test system is HeLa. Nature of the assay: Effective concentration required to inhibit by 50% the growth of HeLa S3 cells. The note with it: Homo sapiens. Format: functional, cell-based. Put shortly: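 HeLa S3 cultures were given compounds dissolved in water, at final concentrations of 0.005–5 μg/mL in the incubation medium. EC50 is the concentration that inhibited the increment of cellular protein by 50%, read from dose-response curves.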

Assay [10] concerns P338. Put plainly: Ratio of medium survival time expressed as percent of untreated controls (dose 5 mg/kg). Format: functional, Mus musculus. An outline of the steps:
as §1

The subject of assay [11] is P338. Put plainly: Ratio of medium survival time expressed as percent of untreated controls (dose 2.5 mg/kg). Format: functional, Mus musculus. Put shortly: as §1
Assay [12] deals with P338. Put plainly: Ratio of medium survival time expressed as percent of untreated controls (dose 20 mg/kg). Format: functional, Mus musculus. Put shortly:
as §1

Assay [13] relates to P338. Nature of the assay: Ratio of medium survival time expressed as percent of untreated controls (dose 6.25 mg/kg). Format: functional, Mus musculus. An outline of the steps: as §1
Assay [14] concerns P338. Put plainly: Survivor recorded on day 4 after day of first injection as a measure of drug toxicity (dose 3.12 mg/kg); 8/8. Format: functional, Mus musculus.
Assay [15] deals with P338. Put plainly: Ratio of medium survival time expressed as percent of untreated controls (dose 3.12 mg/kg). Format: functional, Mus musculus. An outline of the steps: as §1
Assay [16] relates to P338. Put plainly: Ratio of medium survival time expressed as percent of untreated controls (dose 12.5 mg/kg). Format: functional, Mus musculus. An outline of the steps: as §1
For assay [17], the system named is P338. Nature of the assay: Ratio of medium survival time expressed as percent of untreated controls (dose 25 mg/kg); Toxic. Format: functional, organism-based. The arrangement: dose 25 mg/kg. The note with it: Mus musculus, at 25 mg/kg.
Assay [18] relates to P338. Put plainly: Survivor recorded on day 4 after day of first injection as a measure of drug toxicity (dose 50 mg/kg); 0/8. Format: functional, Mus musculus.
For assay [19], the system named is P338. Nature of the assay: Survivor recorded on day 4 after day of first injection as a measure of drug toxicity (dose 25 mg/kg); 6/8. Format: functional, Mus musculus.
The test system of assay [20] is P338. Nature of the assay: Survivor recorded on day 4 after day of first injection as a measure of drug toxicity (dose 12.5 mg/kg); 8/8. Format: functional, Mus musculus.
Assay [21] has as its system P338. Nature of the assay: Ratio of medium survival time expressed as percent of untreated controls (dose 1.6 mg/kg). Format: functional, Mus musculus. Put shortly:
as §1

For assay [22], the system named is P338. Nature of the assay: Survivor recorded on day 4 after day of first injection as a measure of drug toxicity (dose 1.6 mg/kg); 8/8. Format: functional, Mus musculus.
The subject of assay [23] is P338. Put plainly: Survivor recorded on day 4 after day of first injection as a measure of drug toxicity (dose 6.25 mg/kg); 8/8. Format: functional, Mus musculus.
The subject of assay [24] is P338. Put plainly: Survivor recorded on day 4 after day of first injection as a measure of drug toxicity(dose 1.5 mg/kg); 8/8. Format: functional, Mus musculus.
Assay [25] has as its system P338. Put plainly: Ratio of medium survival time expressed as percent of untreated controls(dose 3.12 mg/kg). Format: functional, Mus musculus. Put shortly:
as §1

Assay [26] deals with P338. Put plainly: Ratio of medium survival time expressed as percent of untreated controls(dose 1.5 mg/kg). Format: functional, Mus musculus. An outline of the steps:
as §1

Assay [27] concerns P338. Nature of the assay: Survivor recorded on day 4 after day of first injection as a measure of drug toxicity(dose 25 mg/kg); 8/8. Format: functional, Mus musculus.
In assay [28] the test system is P338. Put plainly: Survivor recorded on day 4 after day of first injection as a measure of drug toxicity(dose 50 mg/kg); 8/8. Format: functional, Mus musculus.
Assay [29] relates to P338. Put plainly: Ratio of medium survival time expressed as percent of untreated controls(dose 25 mg/kg). Format: functional, Mus musculus. Put shortly:
as §1

The test system of assay [30] is P338. Nature of the assay: Ratio of medium survival time expressed as percent of untreated controls(dose 50 mg/kg). Format: functional, Mus musculus. Put shortly: as §1
For assay [31], the system named is P338. Nature of the assay: Ratio of medium survival time expressed as percent of untreated controls(dose 6.25 mg/kg). Format: functional, Mus musculus. An outline of the steps: as §1
Assay [32] concerns P338. Put plainly: Ratio of medium survival time expressed as percent of untreated controls(dose 12.5 mg/kg). Format: functional, Mus musculus. Put shortly:
as §1

Assay [33] concerns P338. Put plainly: Survivor recorded on day 4 after day of first injection as a measure of drug toxicity(dose 12.5 mg/kg); 8/8. Format: functional, Mus musculus.
The subject of assay [34] is P338. Nature of the assay: Survivor recorded on day 4 after day of first injection as a measure of drug toxicity(dose 3.12 mg/kg); 8/8. Format: functional, Mus musculus.
Assay [35] concerns P338. Put plainly: Survivor recorded on day 4 after day of first injection as a measure of drug toxicity(dose 6.25 mg/kg); 8/8. Format: functional, Mus musculus.
Assay [36] has as its system P338. Nature of the assay: Survivor recorded on day 4 after day of first injection as a measure of drug toxicity(dose 25 mg/kg); 6/6. Format: functional, Mus musculus.
Assay [37] has as its system P338. Put plainly: Survivor recorded on day 4 after day of first injection as a measure of drug toxicity(dose 12.5 mg/kg); 6/6. Format: functional, Mus musculus.
Assay [38] has as its system P338. Nature of the assay: Survivor recorded on day 4 after day of first injection as a measure of drug toxicity(dose 3.12 mg/kg); 6/6. Format: functional, Mus musculus.
Assay [39] has as its system P338. Put plainly: Survivor recorded on day 4 after day of first injection as a measure of drug toxicity(dose 6.25 mg/kg); 6/6. Format: functional, Mus musculus.

As to `CNCCC(=O)Nc1ccc(NC(=O)CCNC)c2c1C(=O)c1ccccc1C2=O`, the Survival with P338 [1], with P338 [4], in the assay on P338 [6], in the assay on P338 [7], with P338 [8] and in the assay with P338 [9] was 8 throughout. Also, the T/C in the assay on P338 [2] is 130%; in the assay with P338 [3], 110%; in the assay with P338 [5], “Toxic”; in the assay with P338 [10], 130%; in the assay on P338 [11], 120%; with P338 [12], 120%. Also, the figures for the EC50 in the assay on L1210 and with HeLa were 1.28 µg/mL (≈ 3.13 µM) and 0.08 µg/mL (≈ 0.196 µM), respectively.

As for `CN(C)CCC(=O)Nc1ccc(NC(=O)CCN(C)C)c2c1C(=O)c1ccccc1C2=O`, the T/C is 100% in the assay on P338 [13]; 91% in the assay with P338 [15]; 100% in the assay with P338 [16]; “Toxic” with P338 [17]; 91% in the assay with P338 [21]. Also, the Survival is recorded as 8 in the assay with P338 [14]; 0 in the assay with P338 [18]; 6 with P338 [19]; 8 with P338 [20]; 8 in the assay with P338 [22]; 8 in the assay with P338 [23]. Moreover, the EC50 with L1210 was determined as 0.36 µg/mL (≈ 0.825 µM); in the assay on HeLa it was 0.05 µg/mL (≈ 0.115 µM).

`O=C1c2c(O)ccc(O)c2C(=O)c2c(NCCNCCO)ccc(NCCNCCO)c21` [MITOXANTRONE]: the EC50 was above 5 µg/mL with L1210 and 0.55 µg/mL (≈ 1.24 µM) in the assay with HeLa.

On to `CN(C)CC(=O)Nc1ccc(NC(=O)CN(C)C)c2c1C(=O)c1ccccc1C2=O`, for which the EC50 in the assay with L1210 was 2.26 µg/mL (≈ 5.53 µM); with HeLa, 0.39 µg/mL (≈ 0.955 µM).

As for `CNCC(=O)Nc1ccc(NC(=O)CNC)c2c1C(=O)c1ccccc1C2=O`, the Survival with P338 [24], in the assay with P338 [27], in the assay on P338 [28], in the assay on P338 [33], with P338 [34] and in the assay on P338 [35] was 8 each time. For the same compound, the T/C with P338 [25] is 100%; in the assay with P338 [26], 100%; in the assay on P338 [29], 100%; in the assay with P338 [30], 111%; in the assay with P338 [31], 111%; in the assay on P338 [32], 100%. Moreover, the EC50 in the assay with L1210 worked out at 0.79 µg/mL (≈ 2.08 µM); in the assay on HeLa it was 0.14 µg/mL (≈ 0.368 µM).

As to `O=C1c2ccccc2C(=O)c2c(NCCNCCO)ccc(NCCNCCO)c21` [AMETANTRONE], the T/C in the assay with P338 [25] was found to be 190%; with P338 [29] it was 200%; with P338 [31], 210%; in the assay on P338 [32], 300%. The Survival with P338 [36], in the assay with P338 [37], in the assay with P338 [38] and in the assay on P338 [39] was 6 throughout. For the same compound, the EC50 in the assay with L1210 was 1.77 µg/mL (≈ 4.29 µM); in the assay on HeLa, 0.17 µg/mL (≈ 0.412 µM).

For `O=C(CNCCO)Nc1ccc(NC(=O)CNCCO)c2c1C(=O)c1ccccc1C2=O`, the EC50 in the assay on L1210 is above 5 µg/mL; in the assay with HeLa it was 1.41 µg/mL (≈ 3.2 µM).
